“Also recorded” adds a separate entry of the source. *1 amine or outer side, *2 acyl side, *3 side chain or, on linkers, in order; H or OH if unused. Where a SMILES comes first, the peptide text is derived from it. Side-chain parts run from the residue outwards. [ ]: non-standard residue; d: D form. The star is where a group is joined. Ethylenediamine = C(CN[*:2])N[*:1]; Hyp = O=C(O)[C@@H]1C[C@@H](O)CN1; Phg = N[C@H](C(=O)O)c1ccccc1; CO = O=C([*:1])[*:2]; Bn = c1ccc(C*)cc1
Tests used:
[1] = tested on: patients with advanced carcinoid syndrome refractory to octreotide LAR; settings: pasireotide LAR 60 mg vs octreotide LAR 30 mg; cited from earlier work
[2] = tested on: patients with advanced NETs; assay: MTD/dose-limiting toxicity; type: in vivo, human; settings: 80 and 120 mg; first two treatment cycles
In short: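 Dose escalation in cohorts of 3–6 patients, starting at 80 mg IM every 28 days. Later doses were chosen in 20 mg multiples by a two-parameter Bayesian logistic regression model with overdose control. Intra-patient escalation was not allowed; de-escalation was permitted. DLT window was the first two 28-day cycles. Evaluable patients had two injections with sufficient safety evaluation, or a DLT. MTD was defined as the highest dose with expected DLT in ≤33%.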

[3] = tested on: patients with advanced NETs; assay: AEs regardless of study drug relationship; type: in vivo, human
In short: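 Open-label, multicentre phase I in adults with advanced, well- or moderately differentiated NETs progressing within the prior 12 months; HbA1c >7.0% excluded. Test compound given as long-acting IM injection every 28 days. Safety set was everyone receiving at least one dose, grouped by first dose received. AEs coded by MedDRA 18.0; laboratory abnormalities graded by CTCAE 3.0.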

[4] = tested on: patients with advanced NETs; assay: Bradycardia; type: in vivo, human; settings: for Odds ratio [95% CI] of bradycardia (HR <40 bpm) for a 1.5-fold increase in pasireotide concentration: logistic regression, not statistically significant
In short: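 HR recorded by 24-hour Holter on Cycle 1 Day 1 and Cycle 2 Day 1 in all patients. Bradycardia, defined as minimum HR <40 bpm, was analysed by pooling vital signs, 12-lead ECG and Holter data. Post hoc review covered dose-escalation cohorts plus the 120 mg expansion cohort. Dosing was IM every 28 days.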

[5] = Pasireotide plasma concentrations; type: in vivo; settings: human, im

| Molecule | Tumor control rate at month 6 [1] [%] | Protocol-defined dose-limiting toxicities (DLTs) [2] | AEs of any grade, patients ([3]; 80 mg) [%] | AEs, Total ([3]; 80 mg i.m./28 days (n=13), Grade 3/4) | AEs, Total ([3]; 80 mg i.m./28 days (n=13), all grade) | AEs of any grade, patients ([3]; 120 mg) [%] | AEs, Total ([3]; 120 mg i.m./28 days (n=16), Grade 3/4) | AEs, Total ([3]; 120 mg i.m./28 days (n=16), all grade) | AEs, Total ([3]; all patients, 80 or 120 mg (N=29), Grade 3/4) | AEs, Total ([3]; all patients, 80 or 120 mg (N=29), all grade) | Incidence of bradycardia (HR <40 bpm) ([4]; 120 mg (5/16), Holter assessment, post hoc) [%] | Odds ratio [95% CI] of bradycardia (HR <40 bpm) for a 1.5-fold increase in pasireotide concentration ([4]; day time (6 am through 10 pm)) | Odds ratio [95% CI] of bradycardia (HR <40 bpm) for a 1.5-fold increase in pasireotide concentration ([4]; night time (10 pm through 6 am)) | Cmax ([5]; 80 mg) [ng/mL] | Cmax ([5]; 120 mg) [ng/mL] |
| --- | --- | --- | --- | --- | --- | --- | --- | --- | --- | --- | --- | --- | --- | --- | --- |
| octreotide [octreotide LAR] | 46.2 |  |  |  |  |  |  |  |  |  |  |  |  |  |  |
| NCCCC[C@@H]1NC(=O)[C@@H](Cc2c[nH]c3ccccc23)NC(=O)[C@H](c2ccccc2)NC(=O)[C@@H]2C[C@@H](OC(=O)NCCN)CN2C(=O)[C@H](Cc2ccccc2)NC(=O)[C@H](Cc2ccc(OCc3ccccc3)cc2)NC1=O [Pasireotide LAR, pasireotide] (cyclo([Hyp]([CO-Ethylenediamine])[Phg][dW]KY(Bn)F)) |  | No protocol-defined dose-limiting toxicities; also recorded: no protocol-defined DLTs | 92 | 9 (69.2) n (%) | 12 (92.3) n (%) | 100 | 11 (68.8) n (%) | 16 (100) n (%) | 20 (69.0) n (%) | 28 (96.6) n (%) | 31 | 1.67 [0.38–7.34] | 2.02 [0.49–8.29] | 13.7 ± 11.5 | 23.2 ± 31.4 |

Reference: paper PMC5499931 (OncoTargets and therapy, 2017)
